Assay [1] addresses T1, Transient receptor potential cation channel subfamily A member 1 (Homo sapiens, UniProt O75762). Description: Agonist activity at TRPA1 isolated from human W138 cells expressed in HEK293T cells assessed as intracellular Ca2+ influx by Fluo-4 AM staining-based fluorescence analysis. The assay is classed as cell-based. The method, boiled down: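 Tetracycline-induced (1 μg/mL) stable hTRPA1 in HEK T-REx cells, Fluo-4 AM loaded (3 μM, 1 h, 37 °C) in HEPES buffer pH 7.4 with probenecid; Ca2+ read at 37 °C. Responses as % of 5 μM ionomycin or of 100 μM AITC; TREx cells without TRPA1 as control; n = 4−8.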

In assay [2] the target is Transient receptor potential cation channel subfamily V member 1 (Homo sapiens, UniProt Q8NER1). In words: Antagonist activity at human brain TRPV1 expressed in HEK293T cells assessed as inhibition of CAP-induced intracellular Ca2+ influx by fluorescence-based assay. The class given is cell-based, HEK-293T. The method, boiled down: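 hTRPV1-HEK293T, Fluo-4 Ca2+ at 37 °C; antagonist (0.3−100 μM) preincubated 3 min then 0.01 μM capsaicin; DMSO final 0.1−1%. IC50 from dose−inhibition curves; data as % of 10 μM capsaicin.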
Sequence of Transient receptor potential cation channel subfamily V member 1 (Q8NER1 whole entry): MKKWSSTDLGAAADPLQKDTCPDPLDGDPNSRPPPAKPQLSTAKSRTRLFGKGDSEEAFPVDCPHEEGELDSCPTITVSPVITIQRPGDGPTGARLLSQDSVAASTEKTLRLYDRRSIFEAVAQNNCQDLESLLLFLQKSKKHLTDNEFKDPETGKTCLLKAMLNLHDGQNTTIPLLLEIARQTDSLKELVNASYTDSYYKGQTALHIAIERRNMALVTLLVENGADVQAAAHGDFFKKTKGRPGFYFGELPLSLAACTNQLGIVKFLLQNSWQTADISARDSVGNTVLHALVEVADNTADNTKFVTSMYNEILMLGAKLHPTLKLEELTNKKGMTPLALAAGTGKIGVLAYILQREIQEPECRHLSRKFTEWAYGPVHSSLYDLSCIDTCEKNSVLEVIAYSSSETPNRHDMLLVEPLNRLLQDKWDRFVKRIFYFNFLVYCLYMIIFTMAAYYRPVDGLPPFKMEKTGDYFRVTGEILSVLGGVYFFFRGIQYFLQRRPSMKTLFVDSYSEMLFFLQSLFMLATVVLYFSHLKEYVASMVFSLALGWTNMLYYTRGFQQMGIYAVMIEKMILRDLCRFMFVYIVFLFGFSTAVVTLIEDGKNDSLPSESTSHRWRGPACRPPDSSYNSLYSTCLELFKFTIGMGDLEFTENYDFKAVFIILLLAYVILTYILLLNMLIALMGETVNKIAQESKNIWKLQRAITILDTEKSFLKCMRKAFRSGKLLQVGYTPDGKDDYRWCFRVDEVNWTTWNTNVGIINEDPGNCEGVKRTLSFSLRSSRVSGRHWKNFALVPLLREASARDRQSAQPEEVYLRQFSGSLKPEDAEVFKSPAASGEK

Assay [3] addresses Transient receptor potential cation channel subfamily M member 8 (Mus musculus, UniProt Q8R4D5). In words: Competitive antagonist at TRPM8 isolated from mouse dorsal root ganglion cells expressed in HEK T-REx cells assessed as inhibition of menthol-induced intracellular Ca2+ influx by Schlid plot analysis.
The target of assay [4] is T1, Transient receptor potential cation channel subfamily A member 1. In words: Agonist activity at TRPA1 isolated from human W138 cells expressed in HEK293T cells assessed as intracellular Ca2+ influx at 100 uM by Fluo-4 AM staining-based fluorescence analysis in presence of antagonist HC-030031. The assay is classed as cell-based. The procedure, abridged:
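Tetracycline-induced (1 μg/mL) stable hTRPA1 in HEK T-REx cells, Fluo-4 AM loaded (3 μM, 1 h, 37 °C) in HEPES buffer pH 7.4 with probenecid; Ca2+ read at 37 °C. Compound 0.01−100 μM; HC-030031 30 μM pretreated 3 min. Responses as % of 5 μM ionomycin or of 100 μM AITC; TREx cells without TRPA1 as control; n = 4−8.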

Assay [5] concerns the target T2, Transient receptor potential cation channel subfamily V member 3 (Homo sapiens) (UniProt Q8NET8).
T2 sequence (whole entry): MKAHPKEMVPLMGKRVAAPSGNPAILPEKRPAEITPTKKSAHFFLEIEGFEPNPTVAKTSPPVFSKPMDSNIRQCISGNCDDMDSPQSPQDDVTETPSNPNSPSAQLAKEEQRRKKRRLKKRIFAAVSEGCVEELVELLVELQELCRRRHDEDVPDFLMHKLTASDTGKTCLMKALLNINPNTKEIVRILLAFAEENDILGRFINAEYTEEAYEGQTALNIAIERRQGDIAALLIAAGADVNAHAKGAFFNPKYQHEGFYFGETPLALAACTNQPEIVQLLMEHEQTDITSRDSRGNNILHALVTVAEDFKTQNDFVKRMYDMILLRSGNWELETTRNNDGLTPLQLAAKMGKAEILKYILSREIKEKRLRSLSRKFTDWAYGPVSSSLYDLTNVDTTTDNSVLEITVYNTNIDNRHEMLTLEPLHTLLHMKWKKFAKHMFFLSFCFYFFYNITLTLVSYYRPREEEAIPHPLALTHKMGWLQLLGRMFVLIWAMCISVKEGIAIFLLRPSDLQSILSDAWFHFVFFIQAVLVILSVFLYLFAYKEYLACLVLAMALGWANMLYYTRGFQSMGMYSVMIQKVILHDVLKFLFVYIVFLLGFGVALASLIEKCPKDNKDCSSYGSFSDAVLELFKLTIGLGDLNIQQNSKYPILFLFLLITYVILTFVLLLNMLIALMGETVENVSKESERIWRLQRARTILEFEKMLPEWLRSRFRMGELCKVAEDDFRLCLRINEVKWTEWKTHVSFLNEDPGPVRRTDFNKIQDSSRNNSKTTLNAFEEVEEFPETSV
Description: Antagonist activity at human TRPV3 expressed in HEK293T cells assessed as menthol-induced intracellular Ca2+ influx at 100 uM by Fluo-4 AM staining-based fluorescence analysis. The assay is classed as cell-based. The note with it: HEK-293T. The method, boiled down:
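hTRPV3 transiently expressed in HEK293T; loading and assay at 25 °C, Fluo-4 with probenecid buffer pH 7.4. Agonist 100 and 300 μM menthol, 5 μM ruthenium red as reference; 100 μM compound alone or pretreated 3 min. Data as % of 1000 μM menthol.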

Assay [6] deals with T3, Transient receptor potential cation channel subfamily V member 2 (Homo sapiens) (UniProt Q9Y5S1).
T3 sequence (whole entry): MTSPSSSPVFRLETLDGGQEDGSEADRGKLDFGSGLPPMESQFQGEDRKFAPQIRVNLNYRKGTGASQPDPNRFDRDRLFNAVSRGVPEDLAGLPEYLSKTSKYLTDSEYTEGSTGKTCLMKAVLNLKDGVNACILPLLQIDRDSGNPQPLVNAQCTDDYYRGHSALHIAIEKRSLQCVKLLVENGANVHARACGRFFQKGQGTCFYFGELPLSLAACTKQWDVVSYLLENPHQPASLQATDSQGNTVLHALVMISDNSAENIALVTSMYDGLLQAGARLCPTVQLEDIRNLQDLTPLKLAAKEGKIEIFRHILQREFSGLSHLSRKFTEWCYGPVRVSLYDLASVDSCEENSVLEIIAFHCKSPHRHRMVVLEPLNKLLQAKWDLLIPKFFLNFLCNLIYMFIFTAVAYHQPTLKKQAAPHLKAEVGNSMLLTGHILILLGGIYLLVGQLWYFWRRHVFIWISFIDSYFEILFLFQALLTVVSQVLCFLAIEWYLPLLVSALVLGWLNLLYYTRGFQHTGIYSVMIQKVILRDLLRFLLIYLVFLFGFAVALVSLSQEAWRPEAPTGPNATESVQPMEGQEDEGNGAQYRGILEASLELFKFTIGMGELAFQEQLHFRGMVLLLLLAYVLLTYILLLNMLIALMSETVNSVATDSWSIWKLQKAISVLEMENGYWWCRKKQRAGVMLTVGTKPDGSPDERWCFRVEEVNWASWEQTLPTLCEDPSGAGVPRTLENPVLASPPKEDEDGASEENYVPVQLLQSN
Description: Agonist activity at human TRPV2 expressed in HEK293T cells assessed as intracellular Ca2+ influx at 100 uM by Fluo-4 AM staining-based fluorescence analysis. The class given is cell-based. The note with it: HEK-293T. The procedure, abridged: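 hTRPV2 transiently transfected into HEK293T, seeded 6 h after transfection and used 18 h later. Fluo-4 loading in probenecid-free buffer, 37 °C. Agonist 30 and 40 μM LPC; ruthenium red 5 μM as reference blocker; 100 μM compound given alone or pretreated 3 min. Read-out ΔF/F0 (%).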

Calls of active or inactive are those of the source. The rule behind the calls is not given here.

For orientation: EC50 means the concentration that produces a half-maximal response. In general, IC50 refers to the point on the concentration scale where inhibition reaches its midpoint. Broadly, the Kb is the affinity of an antagonist, worked out from how it opposes an agonist.

T1 sequence (O75762 whole entry): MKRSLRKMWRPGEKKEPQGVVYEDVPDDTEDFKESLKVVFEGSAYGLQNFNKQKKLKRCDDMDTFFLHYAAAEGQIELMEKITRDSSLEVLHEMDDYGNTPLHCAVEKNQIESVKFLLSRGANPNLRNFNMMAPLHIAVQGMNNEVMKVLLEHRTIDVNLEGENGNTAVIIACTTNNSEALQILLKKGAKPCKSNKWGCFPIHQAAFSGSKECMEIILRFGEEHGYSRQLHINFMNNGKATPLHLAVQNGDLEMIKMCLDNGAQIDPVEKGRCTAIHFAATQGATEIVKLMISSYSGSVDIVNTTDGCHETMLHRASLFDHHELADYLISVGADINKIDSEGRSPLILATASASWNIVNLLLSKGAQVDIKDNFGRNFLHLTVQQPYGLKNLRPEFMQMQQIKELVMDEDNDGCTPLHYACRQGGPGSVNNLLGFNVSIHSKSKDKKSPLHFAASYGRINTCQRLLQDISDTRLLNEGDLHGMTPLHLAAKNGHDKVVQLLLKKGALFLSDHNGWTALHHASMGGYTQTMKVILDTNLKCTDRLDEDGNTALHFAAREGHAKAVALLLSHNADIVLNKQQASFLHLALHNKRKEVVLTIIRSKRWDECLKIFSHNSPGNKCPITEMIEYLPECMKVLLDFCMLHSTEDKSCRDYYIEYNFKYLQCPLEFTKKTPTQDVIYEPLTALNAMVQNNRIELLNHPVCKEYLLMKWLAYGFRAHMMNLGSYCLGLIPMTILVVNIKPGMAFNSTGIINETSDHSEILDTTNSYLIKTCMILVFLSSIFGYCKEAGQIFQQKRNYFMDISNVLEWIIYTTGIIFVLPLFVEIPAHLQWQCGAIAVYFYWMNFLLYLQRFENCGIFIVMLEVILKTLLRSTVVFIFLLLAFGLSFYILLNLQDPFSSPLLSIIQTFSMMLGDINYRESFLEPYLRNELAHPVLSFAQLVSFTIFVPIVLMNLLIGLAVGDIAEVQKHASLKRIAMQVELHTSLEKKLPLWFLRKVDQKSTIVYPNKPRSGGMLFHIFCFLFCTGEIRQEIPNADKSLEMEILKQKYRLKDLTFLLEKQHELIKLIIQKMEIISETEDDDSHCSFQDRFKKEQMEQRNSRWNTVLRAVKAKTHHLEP
Sequence of Transient receptor potential cation channel subfamily M member 8 (Q8R4D5 whole entry): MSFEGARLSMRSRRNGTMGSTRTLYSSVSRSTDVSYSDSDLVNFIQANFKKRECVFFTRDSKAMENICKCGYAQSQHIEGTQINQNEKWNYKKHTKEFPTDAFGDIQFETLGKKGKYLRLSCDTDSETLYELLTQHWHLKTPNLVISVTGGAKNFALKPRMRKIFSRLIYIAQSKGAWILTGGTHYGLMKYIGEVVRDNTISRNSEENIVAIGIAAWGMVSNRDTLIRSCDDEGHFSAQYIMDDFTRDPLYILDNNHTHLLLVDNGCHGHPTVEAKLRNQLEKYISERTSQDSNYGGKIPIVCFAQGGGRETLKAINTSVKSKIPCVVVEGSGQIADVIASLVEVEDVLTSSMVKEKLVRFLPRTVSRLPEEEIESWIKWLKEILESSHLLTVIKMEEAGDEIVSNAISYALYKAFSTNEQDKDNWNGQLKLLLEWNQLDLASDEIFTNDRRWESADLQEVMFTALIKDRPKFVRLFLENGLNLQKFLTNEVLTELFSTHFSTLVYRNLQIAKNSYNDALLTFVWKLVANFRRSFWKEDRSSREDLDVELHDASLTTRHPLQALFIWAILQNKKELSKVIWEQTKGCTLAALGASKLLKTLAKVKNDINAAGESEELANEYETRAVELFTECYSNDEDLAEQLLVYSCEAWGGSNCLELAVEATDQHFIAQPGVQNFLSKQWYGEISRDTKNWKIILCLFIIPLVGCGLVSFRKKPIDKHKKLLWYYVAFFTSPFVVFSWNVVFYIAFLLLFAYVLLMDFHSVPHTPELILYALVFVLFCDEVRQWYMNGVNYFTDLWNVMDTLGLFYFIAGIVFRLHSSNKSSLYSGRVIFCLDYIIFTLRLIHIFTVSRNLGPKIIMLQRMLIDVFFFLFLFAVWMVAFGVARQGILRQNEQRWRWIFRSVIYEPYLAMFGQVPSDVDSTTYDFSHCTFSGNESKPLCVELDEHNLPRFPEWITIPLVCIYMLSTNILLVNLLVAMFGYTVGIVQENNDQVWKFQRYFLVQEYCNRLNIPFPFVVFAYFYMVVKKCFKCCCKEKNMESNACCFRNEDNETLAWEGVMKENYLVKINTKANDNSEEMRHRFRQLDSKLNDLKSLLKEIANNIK

On to `CC[C@H]1C[C@@H]2CN3CCc4c([nH]c5ccc(OC)cc45)[C@](C(=O)OC)(C2)[C@H]13` [VOACANGINE], for which the EC50 in assay [1] is 8 µM. Moreover, in assay [1] (HEK-293T), the Activity result is “Dose-dependent effect”. Moreover, in assay [2], the IC50 is 50 µM. In assay [2] (HEK-293T), the inhibition result is “Dose-dependent effect”. Further, in assay [3], the Kb is 7.94 µM. Also, the result in assay [4], in assay [5] and in assay [6] was inactive.
